Measured values gathered from unrelated publications.
Each line is one published result; the experiments were not run side by side.
PIK3CA E542K: Phosphatidylinositol 4,5-bisphosphate 3-kinase catalytic subunit alpha isoform (PIK3CA, Homo sapiens, UniProt P42336, E542K)
PIK3CA H1047Y: Phosphatidylinositol 4,5-bisphosphate 3-kinase catalytic subunit alpha isoform (PIK3CA, Homo sapiens, UniProt P42336, H1047Y)
PIK3CA: Phosphatidylinositol 4,5-bisphosphate 3-kinase catalytic subunit alpha isoform (PIK3CA, Homo sapiens, UniProt P42336)
PIK3CA H1047L: Phosphatidylinositol 4,5-bisphosphate 3-kinase catalytic subunit alpha isoform (PIK3CA, Homo sapiens, UniProt P42336, H1047L)
PIK3CA Q546K: Phosphatidylinositol 4,5-bisphosphate 3-kinase catalytic subunit alpha isoform (PIK3CA, Homo sapiens, UniProt P42336, Q546K)
PIK3CA I800L: Phosphatidylinositol 4,5-bisphosphate 3-kinase catalytic subunit alpha isoform (PIK3CA, Homo sapiens, UniProt P42336, I800L)
PIK3CA C420R: Phosphatidylinositol 4,5-bisphosphate 3-kinase catalytic subunit alpha isoform (PIK3CA, Homo sapiens, UniProt P42336, C420R)
PIK3CA M1043I: Phosphatidylinositol 4,5-bisphosphate 3-kinase catalytic subunit alpha isoform (PIK3CA, Homo sapiens, UniProt P42336, M1043I)
PIK3CA E545A: Phosphatidylinositol 4,5-bisphosphate 3-kinase catalytic subunit alpha isoform (PIK3CA, Homo sapiens, UniProt P42336, E545A)
PIK3CA E545K: Phosphatidylinositol 4,5-bisphosphate 3-kinase catalytic subunit alpha isoform (PIK3CA, Homo sapiens, UniProt P42336, E545K)

SMILES	target	observed	technique	concentration	remaining binding [%]
O=C(Nc1c[nH]nc1C(=O)NC1CCNCC1)c1cc(F)cc(F)c1	PIK3CA E542K	binding	competition with immobilised ligand	1 µM	88
C[C@@H]1CCN(c2nccc(-c3cnn4ncccc34)n2)C1	PIK3CA H1047Y	binding		1 µM	93
CC(C)(C)c1ccc(-c2nc(CBr)nn2-c2cccc(O)c2)cc1	PIK3CA	cell-free assay	competition with immobilised ligand	10 µM	80
Nc1ncc2c(n1)-c1c([nH]c3ccc(C#CC4CC4)cc13)CCCC2	PIK3CA E542K	binding	competition with immobilised ligand	1 µM	91
CS(=O)(=O)N1CCCC(NC(=O)[C@H](CCC2CCCCC2)NC(=O)c2ccc(CNC(=O)c3cnc4ccccn34)cc2)C1 (stereo partly shown)	PIK3CA H1047L	cell-free assay	competition with immobilised ligand	0.1 µM	100
CN(C)c1ncc(F)c(-c2cnn3ncccc23)n1	PIK3CA Q546K	binding		1 µM	86
O=C(NCCCN1CCOCC1)c1ccc(Nc2ncc(Cl)c(-c3ccc(Cl)s3)n2)cc1	PIK3CA I800L	binding	competition with immobilised ligand	1 µM	85
Cc1cnn2ncc(-c3ccnc(N(C)C)n3)c2c1	PIK3CA C420R	binding		1 µM	100
C=CC(=O)N1CCC(C(=O)NCC(=O)N2CCN(c3nc(-c4cnc(N)nc4C(F)F)nc(N4CCOCC4)n3)CC2)CC1	PIK3CA E542K	binding	competition with immobilised ligand	1 µM	0
CN1CCN(c2ccc(Nc3nccc(-c4ccccc4)n3)cc2C(F)(F)F)CC1	PIK3CA M1043I	binding		10 µM	92
Cn1nc(C(=O)NCc2ccc(C(=O)O)cc2)cc1-c1ccc2[nH]ccc2c1	PIK3CA Q546K	cell-free assay	competition with immobilised ligand	0.1 µM	76
c1cncc(-c2cccc(Nc3nccc(NC4CCCCC4)n3)c2)c1	PIK3CA M1043I	binding	competition with immobilised ligand	10 µM	84
O=C(NCCCC1CCCCC1)c1ccc(CNC(=O)c2cnn(-c3ccccc3)c2C(F)(F)F)cc1	PIK3CA M1043I	cell-free assay	competition with immobilised ligand	0.1 µM	68
F[C@@H]1CCN(c2nccc(-c3cnn4ncccc34)n2)C1	PIK3CA Q546K	binding		1 µM	55
Cc1cnc(Nc2ccc(C(=O)N3CCC(N4CCCC4)CC3)cc2)nc1-c1cc2ccccc2s1	PIK3CA I800L	binding	competition with immobilised ligand	1 µM	100
Cc1noc([C@H]2C[C@@H](c3ccc(C(F)(F)F)cc3)CN(C(=O)N3CCS(=O)(=O)C3)C2)n1	PIK3CA M1043I	cell-free assay	competition with immobilised ligand	1 µM	100
COc1ncc2cc3ccccc3nc2c1C#N	PIK3CA H1047L	cell-free assay	competition with immobilised ligand	5 µM	98
COc1cc(-c2cn(C3CCc4ccccc4N(CC(F)(F)F)C3=O)nn2)ccc1-n1ccc(C)n1 (stereo not shown)	PIK3CA I800L	cell-free assay	competition with immobilised ligand	1 µM	76
CN1CC[C@H](c2c(O)cc(O)c3c(=O)cc(-c4ccccc4Cl)oc23)[C@H](O)C1	PIK3CA	cell-free assay	competition with immobilised ligand	10 µM	97

SMILES	target	observed	technique	concentration	remaining binding [%]
CN(c1nccc(-c2cnn3ncccc23)n1)C1CC1	PIK3CA E545A	binding		1 µM	100
Cc1c(C(=O)O)cc(-c2ccc(C3CCNCC3)cc2)c2ccc(-c3ccc(C(F)(F)F)cc3)cc12	PIK3CA H1047Y	cell-free assay	competition with immobilised ligand	1 µM	100
CN1CCN(c2ccc(Nc3nccc(-c4cccc([N+](=O)[O-])c4)n3)cc2C(F)(F)F)CC1	PIK3CA Q546K	binding		10 µM	37
C[C@@H](c1ccc(-n2cnc3c(N)ncnc32)cc1)N1CCc2nn(C)c(Cc3ccccc3)c2C1=O	PIK3CA E542K	binding	competition with immobilised ligand	0.1 µM	83
O=C(c1ccc(Nc2ncc(Cl)c(-c3cc4ccccc4s3)n2)cc1)N1CCC(N2CCCC2)CC1	PIK3CA E545A	binding	competition with immobilised ligand	1 µM	99
CCC(=N\O)/C(C)=C/c1ccc(F)cc1	PIK3CA E542K	cell-free assay	competition with immobilised ligand	1 µM	100
O=C(c1ccc(Nc2nccc(-c3cc4ccccc4s3)n2)cc1)N1CCC(N2CCCC2)CC1	PIK3CA E545K	binding	competition with immobilised ligand	1 µM	82
COc1cnc(Nc2cccc(S(N)(=O)=O)c2)nc1N1CCN(c2ccccc2)CC1	PIK3CA I800L	binding	competition with immobilised ligand	1 µM	83
O=C(NCCCN1CCOCC1)c1ccc(Nc2nccc(-c3cc4ccccc4s3)n2)cc1	PIK3CA E545K	binding	competition with immobilised ligand	1 µM	40
CN(CCCC(F)(F)F)c1nccc(-c2cnn3ncccc23)n1	PIK3CA E545K	binding		1 µM	100
CCN1CCN(Cc2ccc(C(=O)Nc3ccc(C)c(Oc4ccc5c(c4)CC(=O)N5)c3)cc2C(F)(F)F)CC1	PIK3CA C420R	binding	competition with immobilised ligand	1 µM	100
CNC(=O)[C@@H]1CC[C@@H](n2c(-c3ccc4cnccc4c3)nc3ccc(C(=O)NCc4cccc(C(N)=O)c4)cc32)C1	PIK3CA M1043I	binding	competition with immobilised ligand	1 µM	79
CN(C)c1nccc(-c2cnc3ncccn23)n1	PIK3CA E545A	binding		1 µM	90
COc1cnc(Nc2cccc(S(N)(=O)=O)c2)nc1N1CCN(c2ccccc2)C(=O)C1	PIK3CA I800L	binding	competition with immobilised ligand	1 µM	59
O=C(NCC1CCOCC1)c1n[nH]cc1NC(=O)c1c(F)cccc1F	PIK3CA I800L	binding	competition with immobilised ligand	1 µM	77
Cc1nc(Cc2cccc(C(F)(F)F)c2)sc1-c1ccc(C(N)=O)nc1	PIK3CA C420R	cell-free assay	competition with immobilised ligand	1 µM	89
O=C(c1ccc(Nc2ncc(Cl)c(-c3ccc(Cl)s3)n2)cc1)N1CCC(N2CCCC2)CC1	PIK3CA H1047L	binding	competition with immobilised ligand	1 µM	100
N[C@H]1CCN(c2nccc(-c3cnn4ncccc34)n2)C1	PIK3CA H1047Y	binding		1 µM	56
